# This excerpt belongs to a sample that is enriched for hits.
# HSF1 inhib: HSF1 inhibition; NIH3T3-HGL HSE-luciferase, MG132-induced, luminescence 8 h; stronger effect = lower value; activity change, negative = inhibition, % at 7.5 µM (by protocol); 300,000 tested, 0.77% active; AID 2098;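 active = more than half of replicate wells show activity change below -50%, luminescence cut by over half; inconclusive = some wells, but at most half, below -50%; inactive = no replicate well below -50%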;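 note: luciferase reports HSF-1 transcriptional activity via heat shock element; 0% = median of DMSO wells and -100% = zero luminescence signal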
# Hsp70 act: switches on Hsp70 transcription; HeLa Hsp70 promoter luciferase reporter, luminescence; scaled: vehicle 0, proteasome-inhibitor control 100%; 200,000 tested, 0.04% active; activation, % at 10 µM;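 active = activation above the mean across all tested compounds plus 3 SD, cutoff set per campaign, cut at about 5.5% in these data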;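 note: 100% = MG132 at 30 µM as the positive control and 0% = DMSO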
# HSF-1 act: increases HSF-1 driven luciferase reporter signal; NIH3T3-HGL HSF-1 luciferase reporter, MG132, 8 h; 100% = twice DMSO control signal; activation, % at 9 µM; 300,000 tested, 1.7% active; AID 504408;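 active = mean replicate activation of at least 50% with a set share of replicates each reaching 50%; inconclusive = only one of those two conditions met; inactive = mean below 50% and too few replicates reaching it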;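 note: 0% = median of the neutral control wells and 100% = twice that signal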
# L major viab: reduces viability of Leishmania major promastigotes; resazurin fluorescence viability; inhibition, % at 10 µM; 200,000 tested, 9% active; AID 1063; in the data active = inhibition above about 50%;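 note: promastigotes grown with compound for 44 hours at 28 °C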
# T cruzi repl: blocks replication of Trypanosoma cruzi; T. cruzi beta-gal in NIH3T3, luminescence, 90 h; inhibition, % (concentration not given with the values); 300,000 tested, 1.4% active; AID 1885;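 active = mean inhibition across valid replicates above about 55%, limit read from the data; inconclusive = mean below that limit but half or more replicates reach it; inactive = mean below it, under half of replicates reach it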;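 note: signal also drops with host cell toxicity which is not excluded here; 0% = plate median of DMSO wells and 100% = zero luminescence signal; higher percent means less beta-gal luminescence so fewer parasites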
#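 Incubation – ≥90 h infection period, 3 h prior cell attachment · System – NIH/3T3 fibroblasts plus reporter T. cruzi · Doses – compound pinned at 50 nL/well, DMSO · Read-out basis – percent inhibition of parasite-derived β-gal signal · Signal – luminescent β-galactosidase signal after 60 min lysis · Also added – 5000 T. cruzi trypomastigotes/well · Medium – Low-serum DMEM with 2% FBS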
# Starred values were filed as active, the others as inactive; ? = inconclusive; . = no result given.
SMILES,HSF1 inhib,Hsp70 act,HSF-1 act,L major viab,T cruzi repl
Cc1ccc(Nc2nc(N)nc(CCl)n2)c(C)c1,-63*,.,-59,.,57*
Cc1noc(C)c1S(=O)(=O)N1CCC(C(=O)Nc2ccccn2)CC1,1,0,0,5,-4
c1ccc(-c2cc3c(N4CCN(c5ccccc5)CC4)ncnc3s2)cc1,7,0,17,18,-27
CCCCC(=O)N(Cc1ccc(-c2ccccc2-c2nn[nH]n2)cc1)[C@H](C(=O)O)C(C)C,-3,0,1,.,-8
Cc1cc(OCC(O)CN2CCCC2)cc(C)c1Cl (configuration not stated),-3,.,-3,.,26
C=CC[N+]1(CC#Cc2ccccc2)CCCC1,-9,0,-14,-7,-13
COc1ccc(CNCCSc2nnnn2C)cc1OC,9,0,15,-4,-12
COC(=O)c1ccc(CSc2nnnn2-c2ccc(C)cc2C)o1,33,0,71*,6,4
O=C(N/N=C/c1cccc(C(F)(F)F)c1)c1ccc(O)cc1,-74*,0,-79,5,-1
CCN1C(=O)[C@H]2[C@@H](c3ccc(-c4ccc(OC)cc4)c(OC)c3)N3CCCC[C@@]3(C(=O)OC)[C@H]2C1=O,3,.,5,.,26
Cc1ccc(S(=O)(=O)N(CC(=O)N2CCC(C)CC2)Cc2ccccc2F)cc1,-2,0,-4,82*,35
CS(=O)(=O)N1CCN(C(=O)NC2CCCCC2)CC1,4,0,7,-4,-4
CCC(C)(C)n1nnnc1CN(Cc1ccc(Cl)cc1)Cc1ccco1,9,0,5,56*,35
CCN1CCN(C(=S)Nc2ccc3nc(N4CCN(CC)CC4)cc(C)c3c2)CC1,-4,0,11,30,48
COc1ccccc1NC(=O)COc1ccc(C(F)(F)F)cc1[N+](=O)[O-],0,0,18,-7,10
CCCCC(=O)NC(c1ccccc1Cl)c1ccc2cccnc2c1O (configuration not stated),?,.,-49,.,51
O=C(Nc1cccc(S(=O)(=O)N2CCCCC2)c1)c1cnccn1,-2,0,-4,87*,-7
Cc1cccc(-c2nc3ccccc3c(=O)n2NC(=O)/C=C/c2ccc([N+](=O)[O-])cc2)c1,-3,0,10,52*,26
Cc1cc(OCCCCn2ccnc2)cc(C)c1Cl,.,0,.,99*,69*
CC(=O)Nc1ccc(S(=O)(=O)N2CCC(c3nc4ccc(C)cc4[nH]3)CC2)cc1,-4,0,-8,-6,5
COCC(=O)NNS(=O)(=O)c1ccccc1[N+](=O)[O-],8,0,28,54*,-10
COc1ccc2[nH]c(=O)c(CN(Cc3cccnc3)C(=S)NCC3CCCO3)cc2c1 (configuration not stated),1,0,12,5,15
N=C1C2=C3Sc4ccccc4N3CCCC2=NN1c1cccc(S(=O)(=O)O)c1,-1,.,-4,.,2
OCCN1CCN(CC(O)COc2ccc(Cl)cc2)CC1 (configuration not stated),-3,0,-11,74*,3
N#C/C(=C\c1cccs1)c1nc2ccccc2[nH]1,16,0,25,60*,0
SMILES,HSF1 inhib,Hsp70 act,HSF-1 act,L major viab,T cruzi repl
Cc1ccc(/C=C2\OC(=O)c3ccccc32)cc1,48,0,59*,5,-20
Cc1ccc(NC(=S)Nc2cccc3ccccc23)cc1F,-55*,.,-62,.,0
COc1ccc(C(=O)Nc2ccccc2C(=O)O)cc1Cl,11,0,17,67*,2
CCNC(=O)C(=O)NCc1ccncc1,15,0,?,-4,3
O=C(NCCN1CCOCC1)c1cc(-c2cccc(Cl)c2)on1,-2,.,-13,.,-3
O=C(COc1ccc(Br)cc1CNC1CCCC1)Nc1ccccc1,0,0,-2,53*,47
Cc1ccc(-c2ccc(/C=C3\C(=O)ON=C3c3ccccc3)o2)c([N+](=O)[O-])c1,3,0,21,98*,-12
COc1ccc(C(CCN)Cc2ccccc2)cc1 (configuration not stated),0,0,18,51*,89*
COc1ccc(-c2csc(-n3cccn3)n2)cc1,29,.,61*,.,-2
CC(=O)N1CCCc2ccc(NS(=O)(=O)c3ccccc3)cc21,0,.,26,.,-8
Cc1cc(=O)[nH]c2c1c(=O)[nH]n2C1CC(C)N(C)CC1C (configuration not stated),-57*,0,-67,-4,-8
COc1ccc(C(=O)/C=C/c2ccc(OC(=O)c3cc(OC)c(OC)c(OC)c3)cc2)cc1,13,0,39,65*,-5
O=C(N/N=C(\c1ccccc1)c1cccnc1)c1cccc(F)c1,100,.,127*,.,26
Cn1cc(CCNC(=O)CC2C(=O)NCCN2Cc2cccc(Oc3ccccc3)c2)cn1 (configuration not stated),-69*,0,-77,-4,6
CCC(O)CC(C(=O)NNc1ccccc1)C(=O)NNc1ccccc1 (configuration not stated),2,0,6,72*,5
CC(=O)c1sc(NC(=O)c2ccco2)nc1-c1ccccc1,14,0,22,-10,0
Cc1ccc(/C=C(\C#N)C(=O)Nc2ccccn2)o1,37,0,60*,3,-1
CCCn1nc(C(=O)NNC(=O)CCCOc2ccc(C)cc2)c2ccccc2c1=O,12,.,6,.,-3
COc1ccc(C2CC(c3ccc(F)cc3)=NN2c2ccccc2)cc1OC (configuration not stated),15,.,34,.,4
Cc1cc(C)c(NC(=O)COC(=O)/C=C/c2cccs2)c(C)c1,8,0,-3,-6,-17
C/C(=N\Nc1cccc(Cl)c1)c1ccc(-n2ccnc2)cc1,.,0,.,1,.
Cn1c(-c2cccc(Br)c2)cnc1NCc1cccnc1,-14,0,-13,97*,34
O=C(Nc1ccccn1)C(F)(F)C(F)(F)C(F)(F)C(F)(F)C(=O)Nc1ccccn1,-1,0,-5,70*,-13
O=C(O)C1C2CCC(O2)C1C(=O)Nc1cccc(Cl)c1 (configuration not stated),-5,.,-2,.,-5
COc1cc(OC)cc(C(=O)Nc2nnc(NC(=S)Nc3ccccc3)s2)c1,-6,0,-12,55*,5
COCCNCC1C(Oc2ccc(Cl)cc2)C(=O)N1c1ccccc1C (configuration not stated),12,0,-9,-3,-1
O=C(Nc1ccccc1Cl)c1ccc([N+](=O)[O-])o1,42,.,?,.,5
CCN1CCN(CC(=O)Nc2sc3c(c2C#N)CCC(C)C3)CC1 (configuration not stated),1,0,-2,100*,28
Cc1cccc(C(=O)Nc2ccc(C(=O)N3CCCCC3C)cc2)c1 (configuration not stated),1,.,33,.,-7

# Source: PubChem
